How the values were obtained:
[1] = target: T1, Adenosine receptor A3 (Homo sapiens, UniProt P0DMS8); experiment: Displacement of [3H]PSB-11 from recombinant human adenosine A3 receptor expressed in CHO cell membranes after 180 mins by liquid scintillation counting method
T1 sequence (P0DMS8 whole entry): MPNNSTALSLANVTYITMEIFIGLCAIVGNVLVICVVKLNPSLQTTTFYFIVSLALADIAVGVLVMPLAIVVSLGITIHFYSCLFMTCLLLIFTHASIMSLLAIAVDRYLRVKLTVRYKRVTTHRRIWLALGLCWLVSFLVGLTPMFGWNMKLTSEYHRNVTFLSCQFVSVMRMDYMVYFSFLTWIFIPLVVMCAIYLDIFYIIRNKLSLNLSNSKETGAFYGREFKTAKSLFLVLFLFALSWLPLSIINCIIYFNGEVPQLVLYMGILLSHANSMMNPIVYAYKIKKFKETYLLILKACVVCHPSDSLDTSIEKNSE
Outline: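 Human A3AR CHO cell membranes were pre-incubated 10–15 min with adenosine deaminase (0.12 IU/mL), then incubated with [3H]PSB-11 (1 nM) at rt, with 2.5% DMSO final. Nonspecific binding was defined with 100 µM R-PIA. Incubation ended by GF/B filtration with ice-cold 50 mM Tris-HCl (pH 7.4) rinses. Test compounds were run at 6–7 concentrations over 3 log units, in ≥3 independent experiments in duplicate.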

[2] = target: T2, Adenosine receptor A2b (Homo sapiens, UniProt P29275); experiment: Antagonist activity at recombinant human adenosine A2B receptor expressed in CHO cell membranes assessed as inhibition of NECA-induced cAMP accumulation preincubated for 1 hr followed by NECA induction measured after 5 mins in presence of [3H]cAMP and bovine cAMP-binding protein by liquid scintillation counting method; assay type: functional
T2 sequence (P29275 whole entry): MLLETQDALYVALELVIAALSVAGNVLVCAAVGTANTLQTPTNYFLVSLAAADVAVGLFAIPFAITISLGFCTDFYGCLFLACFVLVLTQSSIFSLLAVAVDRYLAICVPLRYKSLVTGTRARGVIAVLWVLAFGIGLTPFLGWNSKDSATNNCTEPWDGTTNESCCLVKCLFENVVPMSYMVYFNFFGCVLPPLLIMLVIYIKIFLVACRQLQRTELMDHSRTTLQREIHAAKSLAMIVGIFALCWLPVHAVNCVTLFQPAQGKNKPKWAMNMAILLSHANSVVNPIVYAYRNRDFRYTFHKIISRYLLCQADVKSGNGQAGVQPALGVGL
Outline: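 CHO cells stably expressing human A2BAR, pre-incubated with antagonist dilutions for 1 h at 37°C, then stimulated with NECA (10 µM final) for 5 min at 37°C. Reaction stopped with hot (90 °C) lysis solution (4 mM EDTA, 0.01 % Triton X100). cAMP quantified by radioactive competition with [³H]cAMP and bovine adrenal cAMP-binding protein. Response expressed as % of NECA response without antagonist. Means ± SEM, three independent experiments in duplicate.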

[3] = target: T2, Adenosine receptor A2b; experiment: Displacement of PSB-12105 from recombinant human adenosine A2B receptor expressed in CHO cell membranes preincubated for 30 mins followed by PSB-12105 addition measured after 20 mins by flow cytometric method; assay type: cell-based
Outline: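 Live CHO-hA2B cells were pre-treated with ADA (2 U/mL, 2 h, 37°C), detached with 5 mM EDTA, and resuspended in HBSS with 2 U/mL ADA at 2.5×10^5 cells/well in 96-well format. Antagonists pre-incubated 30 min at 37°C, then fluorescent ligand (100 nM) added for 20 min at 37°C. 3-5 independent experiments in duplicate.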

[4] = target: T2, Adenosine receptor A2b; experiment: biochemical

- Ki [1]: > 10000 nM
- IC50 [2]: 18.3 nM
- IC50 [3]: 0.739 nM
- IC50 [4]: 0.534 nM
Compound: CCCn1c(=O)[nH]c2nc(-c3ccc(S(=O)(=O)N4CCN(c5ccc(Cl)cc5)CC4)cc3)[nH]c2c1=O

— ChEMBL document CHEMBL4184319, “Fluorescent-Labeled Selective Adenosine A2B Receptor Antagonist Enables Competition Binding Assay by Flow Cytometry” (J Med Chem, 2018)
